Laboratory results as given in ChEMBL document CHEMBL4359825, “Synthesis of novel S-linked dihydroartemisinin derivatives and evaluation of their anticancer activity” (Eur J Med Chem, 2019).
Active and inactive are the calls of the source. The rule behind the calls is not given here.

Key:
LNCaP = assay: Anticancer activity against human LNCAP cells assessed as cell viability measured after 72 hrs by MTT assay (reference value: 100 +/- 5.0 %); format: functional; parameters: concentration or dose not given beside the values
HepG2 [1] = assay: Anticancer activity against human HepG2 cells assessed as cell viability measured after 72 hrs by MTT assay (reference value: 100 +/- 6.5 %); format: functional; parameters: concentration or dose not given beside the values
MDA-MB-231 = assay: Anticancer activity against human MDA-MB-231 cells assessed as cell viability measured after 72 hrs by MTT assay (reference value: 100 +/- 20.0 %); format: functional; parameters: concentration or dose not given beside the values
A549 = assay: Anticancer activity against human A549 cells assessed as cell viability measured after 72 hrs by MTT assay (reference value: 100 +/- 9.6 %); format: functional; parameters: concentration or dose not given beside the values
A-431 = assay: Anticancer activity against human A431 cells assessed as reduction in cell viability measured after 72 hrs by MTT assay; format: functional, cell-based; conditions: A-431, 72 h
HepG2 [2] = assay: Anticancer activity against human HepG2 cells assessed as reduction in cell viability measured after 72 hrs by MTT assay; format: functional, cell-based; conditions: HepG2, 72 h
PC-3 [3] = assay: Antiproliferative activity against human PC3 cells assessed as reduction in cell viability upto 10 uM incubated for 24 hrs by MTT assay; format: functional, cell-based
PC-3 [4] = assay: Antiproliferative activity against human PC3 cells assessed as reduction in cell viability at 1 to 10 uM incubated for 72 hrs by MTT assay; format: functional, cell-based
PC-3 [5] = assay: Anticlonogenic activity against human PC3 cells assessed as reduction in colony formation incubated for 72 hrs supplemented with fresh medium containing measured after 15 days by colony formation assay; format: functional, cell-based
How it was run: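 Clonogenic assay: PC-3 seeded at 500 cells/well in six-well plates, allowed to adhere overnight, then treated. Medium and compound renewed every 72 h over 15 days. Colonies fixed with 3.7% formaldehyde for 20 min, stained with 0.4% crystal violet and counted. Three experiments, each in quadruplicate, expressed as fold change versus control.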

PC-3 [6] = assay: Cytotoxicity against human PC3 cells assessed as reduction in cell viability at 3 to 10 uM pretreated with NAC for 2 hrs followed by compound addition and measured after 72 hrs by MTT assay; format: functional, cell-based
How it was run: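 PC-3 cells in 96-well plates pretreated 2 h with N-acetyl cysteine (20 μM), then exposed to 3 or 10 μM test agent for 72 h. Viability read by MTT as in the standard protocol, absorbance 570 nm, relative to DMSO control. Three separate experiments.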

PC-3 [7] = assay: Cell cycle arrest in human PC3 cells assessed as accumulation at S phase at 3 uM measured after 48 hrs by RNase/propidium iodide staining based flow cytometry analysis (reference value: 22.40 %); format: functional
PC-3 [8] = assay: Cell cycle arrest in human PC3 cells assessed as accumulation at G2/M phase at 3 uM measured after 48 hrs by RNase/propidium iodide staining based flow cytometry analysis (reference value: 34.95 %); format: functional
PC-3 [9] = assay: Cell cycle arrest in human PC3 cells assessed as accumulation at G0/G1 phase at 10 uM measured after 48 hrs by RNase/propidium iodide staining based flow cytometry analysis (reference value: 42.59 %); format: functional
PC-3 [10] = assay: Cell cycle arrest in human PC3 cells assessed as accumulation at S phase at 10 uM measured after 48 hrs by RNase/propidium iodide staining based flow cytometry analysis (reference value: 22.40 %); format: functional
PC-3 [11] = assay: Induction of apoptosis in human PC3 cells assessed as decrease in pro-caspase-3 level after 72 hrs by Western blot analysis; format: functional, cell-based
How it was run: (§1)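 Western blot: PC-3 seeded 1.25 × 10^5/well, exposed to 0.1–10 μM for 72 h. Lysed in 2× SDS buffer and sonicated; 20–25 μg protein run on 12% SDS gel, transferred to PVDF, blocked in 5% BSA/TBST. Primary antibodies overnight, secondary 1 h; ECL detection, β-actin loading control.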

PC-3 [12] = assay: Induction of apoptosis in human PC3 cells assessed as decrease in pro-caspase-9 level after 72 hrs by Western blot analysis; format: functional, cell-based; how it was run: as §1
PC-3 [13] = assay: Induction of apoptosis in human PC3 cells assessed as down-regulation of BCL-xL expression measured after 72 hrs by Western blot analysis; format: functional, cell-based; how it was run: as §1
PC-3 [14] = assay: Induction of apoptosis in human PC3 cells assessed as upregulation of Bax expression measured after 72 hrs by Western blot analysis; format: functional, cell-based; how it was run: as §1
PC-3 [15] = assay: Induction of cell death in human PC3 cells at 3 uM measured after 72 hrs by propidium iodide staining based flow cytometry analysis (reference value: 0.5 %); format: functional
How it was run: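 PC-3 cells in six-well plates exposed to 3 or 10 μM for 72 h, 0.1% DMSO vehicle as control; cells harvested, PBS-washed, stained with propidium iodide (5 μg/mL) 20 min at 4 °C; percentage dead cells read by flow cytometry; t-test against vehicle.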

PC-3 [16] = assay: Antimetastatic activity against human PC3 cells assessed as inhibition of MMP-2 at 3 to 10 uM measured after 48 hrs by gelatin zymography; format: functional, cell-based
How it was run: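 PC-3 monolayers scratched, then treated with 3 or 10 μM for 48 h in serum-containing medium, then 24 h in serum-free medium. Conditioned medium run non-reduced on 7.5% SDS-PAGE containing gelatin 4 mg/mL. Gel washed in 2.5% Triton X-100, incubated 24 h at 37 °C in Tris pH 7.5 with CaCl2/ZnCl2, Coomassie stained; lysis seen as clear bands.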

PC-3 [17] = assay: Downregulation of PCNA mRNA expression in human PC3 cells at 3 to 10 uM measured after 72 hrs by TRIzol dye based RT-PCR analysis; format: functional, cell-based
How it was run: (§2)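 PC-3 (1.25 × 10^5/well) treated 72 h with 3 or 10 μM. Total RNA extracted with TRIzol; cDNA made from 2 μg RNA. SYBR qPCR: 95 °C 10 min, then 40 cycles of 95 °C/60 °C. Expression normalised to GAPDH by 2^-ΔΔCt; three experiments.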

PC-3 [18] = assay: Downregulation of cyclinB1 mRNA expression in human PC3 cells at 3 to 10 uM measured after 72 hrs by TRIzol dye based RT-PCR analysis; format: functional, cell-based; how it was run: as §2
PC-3 [19] = assay: Upregulation of p21 mRNA expression in human PC3 cells at 3 to 10 uM measured after 72 hrs by TRIzol dye based RT-PCR analysis; format: functional, cell-based
How it was run: (§3)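 PC-3 cells (1.25×10^5 per well) treated 72 h at 3 or 10 μM; total RNA by TRIzol, cDNA from 2 μg; SYBR real-time PCR, 95 °C 10 min then 40 cycles 95 °C 15 s/60 °C; Ct normalised to GAPDH, relative expression by 2^-ΔΔCt; three experiments.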

PC-3 [20] = assay: Upregulation of NOXA mRNA expression in human PC3 cells at 3 to 10 uM measured after 72 hrs by TRIzol dye based RT-PCR analysis; format: functional, cell-based; how it was run: as §3
PC-3 [21] = assay: Downregulation of Pin1 in human PC3 cells harboring siRNA measured after 72 hrs by Western blot analysis; format: functional, cell-based
How it was run: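 PC-3 cells (1.5 × 10^5/well) transfected with Pin1 siRNA (25 nM) using Lipofectamine RNAiMAX in Opti-MEM, alone or with test agent, for 72 h. Pin1 assessed by western blot with β-actin loading control.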

[22] = biological target: Peptidyl-prolyl cis-trans isomerase NIMA-interacting 1 (Homo sapiens) (UniProt Q13526); assay: Inhibition of proteasome mediated Pin1 in human PC3 cells at 10 uM measured after 72 hrs in presence of MG132; format: cell-based
Sequence of Peptidyl-prolyl cis-trans isomerase NIMA-interacting 1 (Homo sapiens) (Q13526 whole entry): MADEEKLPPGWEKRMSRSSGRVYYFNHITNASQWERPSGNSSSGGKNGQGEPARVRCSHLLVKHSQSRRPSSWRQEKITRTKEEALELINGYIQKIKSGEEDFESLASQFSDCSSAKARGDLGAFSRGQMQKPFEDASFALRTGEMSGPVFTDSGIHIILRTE

Structure (SMILES): COC(=O)Cc1ccc(S[C@@H]2O[C@@H]3O[C@@]4(C)CC[C@H]5[C@H](C)CC[C@@H]([C@H]2C)[C@@]35OO4)cc1
- Activity (LNCaP): 38%
- Activity (HepG2 [1]): 50%
- Activity (MDA-MB-231): 45%
- Activity (A549): 68%
- IC50 (A-431): 13.3 µM
- IC50 (HepG2 [2]): 6.08 µM
- Activity (PC-3 [3]): inactive
- Activity (PC-3 [4]): Active
- Activity (PC-3 [5]): Dose-dependent effect
- Activity (PC-3 [6]): inactive
- Activity (PC-3 [7]): 13.26%
- Activity (PC-3 [8]): 32.24%
- Activity (PC-3 [9]): 53.71%
- Activity (PC-3 [10]): 13.21%
- Activity (PC-3 [11]): Dose-dependent effect
- Activity (PC-3 [12]): Dose-dependent effect
- Activity (PC-3 [13]): Dose-dependent effect
- Activity (PC-3 [14]): Dose-dependent effect
- Activity (PC-3 [15]): 26.3%
- inhibition (PC-3 [16]): Dose-dependent effect
- Activity (PC-3 [17]): Active
- Activity (PC-3 [18]): Active
- Activity (PC-3 [19]): Active
- Activity (PC-3 [20]): Active
- Activity (PC-3 [21]): Active
- inhibition [22]: inactive
